In brackets after ≈: the same amount, converted by molar mass.
Assays:
[1] = Growth inhibition of human A172 cells after 6 days; assay type: functional, cell-based; settings: a 172
[2] = Cytotoxicity against human A172 cells after 6 days; assay type: functional, cell-based, A 172
How it was run: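 A172 glioma cells in high-glucose DMEM with 10% heat-inactivated FBS and penicillin/streptomycin, seeded at 5 × 10^3 cells/mL (1 mL/well). After 24 h, alkaloids were added from fresh 1 mg/mL DMSO stocks (final DMSO ≤0.5%; controls DMSO-matched). Total cell number counted by particle counter after 6 days. IC50 (50% inhibition vs untreated) taken from dose–response curves; mean ± SD, ≥3 independent experiments.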

[3] = Homo sapiens, A 172, 144 h, read-out: IC50

C=C1[C@H]2C[C@H]3C4N5C[C@]6(C)CCC[C@]47[C@H]([C@H]2OC(=O)c2ccccc2)C3(C[C@]5(OC(=O)c2ccccc2)[C@H]67)[C@@H]1O
relative cell growth [1]: 0.76
IC50 ([2]; a 172): 1.3 µg/mL (≈ 2.42 µM)

C=C1[C@H]2C[C@H]3C4N5C[C@]6(C)CCC[C@]47[C@H]([C@H]2OC(=O)/C=C/c2ccccc2)C3(C[C@]5(O)[C@H]67)[C@@H]1O
relative cell growth [1]: 0.49
IC50 [2, 3]: 0.89 µg/mL (≈ 1.94 µM)

C=C1[C@H]2C[C@H]3C4N5C[C@]6(C)CCC[C@]47[C@H]([C@H]2OC(=O)c2ccc(OC)cc2)C3(C[C@]5(O)[C@H]67)[C@@H]1O
relative cell growth [1]: 0.23
IC50 [2, 3]: 1.3 µg/mL (≈ 2.8 µM)

C=C1[C@H]2C[C@H]3C4N5C[C@]6(C)CCC[C@]47[C@H]([C@H]2O)C3(C[C@]5(OC(=O)/C=C/c2ccccc2)[C@H]67)[C@@H]1O
relative cell growth [1]: 0.97

C=C1[C@H]2C[C@H]3C4N5C[C@]6(C)CCC[C@]47[C@H]([C@H]2O)C3(C[C@]5(OC(=O)c2ccccc2)[C@H]67)[C@@H]1O
relative cell growth [1]: 0.93

C=C1[C@H]2C[C@H]3C4N5C[C@]6(C)CCC[C@]47[C@H]([C@H]2O)C3(C[C@]5(OC(=O)c2ccc(OC)cc2)[C@H]67)[C@@H]1O
relative cell growth [1]: 0.99

C=C1[C@H]2C[C@H]3C4N5C[C@]6(C)CCC[C@]47[C@H]([C@H]2OC(=O)c2cccc(C(F)(F)F)c2)C3(CC5[C@H]67)[C@@H]1O
relative cell growth [1]: 0.6

C=C1[C@H]2C[C@H]3C4N(Cc5ccccc5)C[C@]5(C)CCC[C@]46[C@H]([C@H]2O)C3(CC(=O)[C@H]56)[C@@H]1OCc1ccccc1 (some centres not stated)
relative cell growth [1]: 1.04
IC50 [2, 3]: > 5 µg/mL

C=C1[C@@H](O)[C@]23C[C@@H]1[C@@H](OC(=O)c1ccccc1)C[C@H]2[C@@]12C4C3C[C@@H]1[C@@](C)(CC[C@H]2O)CN4CC
relative cell growth [1]: 0.82

C=C1[C@@H](O)[C@]23C[C@@H]1[C@@H](OC(=O)c1ccc(OC)cc1)C[C@H]2[C@@]12C4C3C[C@@H]1[C@@](C)(CC[C@H]2O)CN4CC
relative cell growth [1]: 0.84

C=C1[C@@H](O)[C@]23C[C@@H]1[C@@H](OC(C)=O)C[C@H]2[C@@]12C4C3C[C@@H]1[C@@](C)(CC[C@H]2O)CN4CC
relative cell growth [1]: 0.66
IC50 [2, 3]: 5.6 µg/mL (≈ 13.9 µM)

COC[C@]12CC[C@H](O)[C@]34C(NC1)[C@@](O)([C@@H](OC)[C@H]23)[C@@]1(O)C[C@H](OC)[C@H]2C[C@@H]4[C@@H]1[C@H]2OC
relative cell growth [1]: 0.93

COC[C@]12CC[C@H]3OC1NC1[C@@]34[C@@H]3C[C@H]5[C@H](OC)[C@@H]3[C@](O)(C[C@@H]5OC)[C@]1(O)[C@@H](OC)[C@H]24
relative cell growth [1]: 1.14

C=C1[C@H]2C[C@H]3C4N5C[C@]6(C)CCC[C@]47[C@H]([C@H]2OC(=O)c2cccc(C(F)(F)F)c2)C3(C[C@]5(O)[C@H]67)[C@@H]1O
relative cell growth [1]: 0.58

COC[C@]12CC[C@H]3OC1NC1[C@@]34[C@@H]3C[C@H]5[C@H](O)[C@@H]3[C@](O)(C[C@@H]5OC)[C@]1(O)[C@@H](OC)[C@H]24
relative cell growth [1]: 1.04

CCN1C[C@]2(COC)CC[C@H](OC)[C@]34C1[C@@](O)([C@@H](OC)[C@H]23)[C@@]1(O)C[C@H](OC)[C@H]2C[C@@H]4[C@@H]1[C@H]2OC(C)=O
relative cell growth [1]: 0.99

C=C1[C@H]2C[C@H]3C4N5C[C@]6(C)CCC[C@]47[C@H]([C@H]2O)C3(C[C@]5(O)[C@H]67)[C@@H]1OC(=O)c1ccc(OC)c(OC)c1
relative cell growth [1]: 0.97
IC50 [2, 3]: 2.9 µg/mL (≈ 5.88 µM)

CCN1C[C@]2(COC)CC[C@H](O)[C@]34C1[C@@](O)([C@@H](OC)[C@H]23)[C@@]1(O)C[C@H](OC)[C@H]2C[C@@H]4[C@@H]1[C@H]2OC(C)=O
relative cell growth [1]: 1.11

C=C1[C@H]2C[C@H]3C4N(Cc5ccccc5)C[C@]5(C)CCC[C@]46[C@H]([C@H]2O)C3(CC(=O)[C@H]56)[C@@H]1O (some centres not stated)
relative cell growth [1]: 1.01

C=C1[C@H]2C[C@H]3C4N5C[C@]6(C)CCC[C@]47[C@H]([C@H]2O)C3(C[C@]5(OC(=O)c2ccc(OC)c(OC)c2)[C@H]67)[C@@H]1O
relative cell growth [1]: 0.84
IC50 [2, 3]: 3.7 µg/mL (≈ 7.5 µM)

C=C1[C@H]2C[C@H]3C4N5C[C@]6(C)CCC[C@]47[C@H]([C@H]2O)C3(C[C@]5(OC(=O)c2cccc(C(F)(F)F)c2)[C@H]67)[C@@H]1O
relative cell growth [1]: 1.04

COC[C@]12CC[C@H](O)[C@]34C(NC1)[C@@](O)([C@@H](OC)[C@H]23)[C@@]1(O)C[C@H](OC)[C@H]2C[C@@H]4[C@@H]1[C@H]2O
relative cell growth [1]: 0.9

C=C1[C@H]2C[C@H]3C4N5C[C@]6(C)CCC[C@]47[C@H]([C@H]2O)C3(C[C@]5(OC(=O)c2ccc([N+](=O)[O-])cc2)[C@H]67)[C@@H]1O
relative cell growth [1]: 0.96

C=C1[C@H]2C[C@H]3C4N5C[C@]6(C)CCC[C@]47[C@H]([C@H]2OC(=O)c2ccc(OC)c(OC)c2)C3(C[C@]5(O)[C@H]67)[C@@H]1O
relative cell growth [1]: 0.47
IC50 [2, 3]: 1.2 µg/mL (≈ 2.43 µM)

C=C1[C@@H](O)[C@]23C[C@@H]1[C@@H](OC(=O)c1ccc(OC)c(OC)c1)C[C@H]2[C@@]12C4C3C[C@@H]1[C@@](C)(CC[C@H]2O)CN4CC
relative cell growth [1]: 0.97

C=C1[C@@H](OC(C)=O)[C@]23C[C@@H]1[C@@H](OC(C)=O)C[C@H]2[C@@]12C4C3C[C@@H]1[C@@](C)(CC[C@H]2O)CN4CC
relative cell growth [1]: 1.03

C=C1[C@@H](OC(C)=O)[C@]23C[C@@H]1[C@@H](OC(C)=O)C[C@H]2[C@@]12C4C3C[C@@H]1[C@@](C)(CC[C@H]2OC(C)=O)CN4CC
relative cell growth [1]: 1.02
IC50 [2, 3]: > 5 µg/mL

C=C1[C@H]2C[C@H]3C4N5C[C@]6(C)CCC[C@]47[C@H]([C@H]2OC(=O)c2ccc([N+](=O)[O-])cc2)C3(C[C@]5(O)[C@H]67)[C@@H]1O
relative cell growth [1]: 0.22
IC50 [2, 3]: 1.5 µg/mL (≈ 3.13 µM)

CCN1C[C@]2(COC)[C@H](O)C[C@H](OC)[C@]34C1C([C@H](OC)[C@H]23)[C@]1(OC)[C@H]2[C@@H](OC(=O)c3ccc(OC)cc3)[C@](O)(C[C@H]24)[C@@H](OC)[C@@H]1O [ALJESACONITINE A]
relative cell growth [1]: 0.93

C=C1[C@@H](OC(C)=O)[C@]23C[C@@H]1[C@@H](O)C[C@H]2[C@@]12C4C3C[C@@H]1[C@@]1(C)CC[C@H]2OC1N4CC [DEHYDROLUCIDUSCULINE]
relative cell growth [1]: 1.18
IC50 [2, 3]: > 5 µg/mL

CCN1C[C@]2(C)CC[C@H](OC)[C@@]34C1[C@@]1(OCO[C@@]15C[C@H](OC)[C@H]1C[C@@H]3[C@@H]5[C@H]1O)[C@@H](O)[C@H]24 [DELPHELINE]
relative cell growth [1]: 1.1

CCN1C[C@]2(COC)CC[C@H](OC)[C@]34C1C([C@H](OC)[C@H]23)[C@]1(OC(C)=O)[C@H]2[C@@H](OC(=O)c3ccccc3)[C@](O)(C[C@H]24)[C@@H](OC)[C@@H]1O [DEOXYACONITINE]
relative cell growth [1]: 0.99

CCN1C[C@]2(COC)CC[C@H](OC)[C@]34C1C([C@H](OC)[C@H]23)[C@]1(OC(C)=O)[C@H]2[C@@H](OC(=O)c3ccc(OC)cc3)[C@](O)(C[C@H]24)[C@@H](OC)[C@@H]1O [DEOXYJESACONITINE]
relative cell growth [1]: 0.97

COC[C@]12CN(C)C3C4[C@H](OC)[C@H]1[C@@]3([C@@H](OC)C[C@H]2O)[C@@H]1C[C@@]2(O)[C@H](OC(=O)c3ccccc3)[C@@H]1[C@]4(OC)[C@@H](O)[C@@H]2OC [HOKBUSINE A]
relative cell growth [1]: 1.03

COC[C@@]12CC[C@H](OC)[C@]34C(C([C@H](OC)[C@H]13)[C@]1(OC(C)=O)[C@H]3[C@@H](OC(=O)c5ccccc5)[C@](O)(C[C@H]34)[C@@H](OC)[C@@H]1O)N(C)C2 [HYPACONITINE]
relative cell growth [1]: 1.08

C=C1[C@H]2C[C@H]3C4N5C[C@]6(C)CCC[C@]47[C@H]([C@H]2O)C3(CC5[C@H]67)[C@@H]1O [KOBUSINE]
relative cell growth [1]: 0.76
IC50 [2, 3]: > 5 µg/mL

C=C1[C@H]2C[C@H]3C4N5C[C@]6(C)CCC[C@]47[C@H]([C@H]2O)C3(C[C@]5(O)[C@H]67)[C@@H]1O [PSEUDOKOBUSINE]
relative cell growth [1]: 0.84
IC50 [2, 3]: > 5 µg/mL

CC(=O)O[C@H]1C[C@H]2C3C4C[C@@H]5[C@@]6(C)CC[C@H](OC(C)=O)[C@@]5(C4N(C)C6)[C@@H]3[C@H]1[C@@]1(CO1)[C@H]2O (some centres not stated) [YESOXINE]
relative cell growth [1]: 1.01
IC50 [2, 3]: > 5 µg/mL

Source: ChEMBL document CHEMBL1141436, “Inhibitory effects of diterpenoid alkaloids on the growth of A172 human malignant cells” (J Nat Prod, 2007)
